Measured values from ChEMBL document CHEMBL3992564, “Design and synthesis of novel, potent and selective hypoxanthine analogs as adenosine A1 receptor antagonists and their biological evaluation” (Bioorg Med Chem, 2017).
Activity calls are given as the source filed them. The calls are words filed in the database; no cut-off is given here.

Legend:
[1] = test system: Rattus norvegicus; assay: Diuretic activity in Wistar rat at 10 to 30 mg/kg, po via gavage measured after 4 hrs; type: functional, organism-based
Procedure, shortened: (§1)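 Male Wistar rats (250-300 g, n = 6) dosed orally at 5 mL/kg. Vehicles: DMAC 5%/NaOH/saline, or NMP 10%/PEG-400 20%/saline pH 12.0. Rats were then kept singly in metabolic cages without food or water for 4 h. Urine volume, Na+ and K+ were measured with a biochemistry analyser.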

[2] = Ratio of drug level in Wistar rat brain to plasma at 5 mg/kg, po via gavage measured at 2 hrs post dose by LC-Ms/MS analysis; type: ADME, organism-based; settings: read-out: BPR
Procedure, shortened: (§2)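 Male Wistar rats, fasted overnight and for 2 h after dosing, given an oral solution at 5 mg/kg (0.5 mg/mL). Vehicle: NMP 10% with Labrasol 30% or PEG-400 20%, in citrate buffer […]. Blood and brain were taken at discrete time points, n = 2 per time point. Brain was homogenized 1:2 in PBS. Samples were precipitated with acetonitrile and run on LC-MS/MS; LLOQ 10 ng/mL.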

[3] = Ratio of drug level in Wistar rat brain to plasma at 5 mg/kg, po via gavage measured at 1 hr post dose by LC-Ms/MS analysis; type: ADME, organism-based; settings: read-out: BPR; procedure, shortened: as §2
[4] = test system: Rattus norvegicus; assay: Kaliuretic activity in Wistar rat at 3 to 30 mg/kg, po via gavage measured after 4 hrs; type: functional, organism-based; procedure, shortened: as §1
[5] = test system: Rattus norvegicus; assay: Effect on serum Na+ level in Wistar rat at 3 to 30 mg/kg, po via gavage; type: ADME, organism-based; settings: in vivo
[6] = Ratio of drug level in Wistar rat brain to plasma at 5 mg/kg, po via gavage measured at 4 hrs post dose by LC-Ms/MS analysis; type: ADME, organism-based; settings: read-out: BPR; procedure, shortened: as §2
[7] = Drug metabolism assessed as hydroxylation at C-8 cyclopentyl by metabolic soft spot analysis; type: physicochemical
[8] = molecular target: T1, Adenosine receptor A2b (Homo sapiens) (UniProt P29275); assay: Displacement of [3H]MRS-1754 from human adenosine A2B receptor expressed in HEK293 cell membranes at 30 uM after 90 mins relative to control
T1 sequence (whole entry): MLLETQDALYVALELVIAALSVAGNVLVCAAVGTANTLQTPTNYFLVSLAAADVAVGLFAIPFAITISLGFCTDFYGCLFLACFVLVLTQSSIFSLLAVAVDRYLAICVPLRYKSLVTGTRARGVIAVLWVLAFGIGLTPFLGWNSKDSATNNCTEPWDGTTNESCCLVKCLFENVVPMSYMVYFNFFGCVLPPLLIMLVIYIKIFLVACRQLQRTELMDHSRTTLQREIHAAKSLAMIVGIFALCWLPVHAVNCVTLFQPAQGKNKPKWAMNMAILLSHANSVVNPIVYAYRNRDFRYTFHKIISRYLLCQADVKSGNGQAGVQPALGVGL
Procedure, shortened: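 Membranes from HEK-293 cells stably transfected with human receptor, pre-treated with adenosine deaminase. Radioligands: 1 nM [3H]DPCPX (A1), 1 nM [3H]ZM241385 (A2A), 1.6 nM [3H]MRS-1754 (A2B), 2 nM [3H]HEMADO (A3). Buffers: Tris pH 7.4 (A1, A2A, A3) or pH 6.5 (A2B), with ADA. Incubated 90 min at room temperature, then filtered. Nonspecific binding defined with 100 µM NECA. Ki from 8 concentrations run in triplicate.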

[9] = Drug metabolism assessed as hydroxylation at N-1 propyl by metabolic soft spot analysis; type: physicochemical

Kp at 2 h [2] | Kp at 1 h [3] | Kp at 4 h [6] | Drug metabolism [7] | inhibition [8] | Drug metabolism [9] | Structure (SMILES) | Activity [1] | Activity [4] | Activity [5]
0.05 | 0.05 | 0.05 |  |  |  | CCCn1c(Oc2ccc(F)c(F)c2)nc2nc(C3CCCC3)[nH]c2c1=O | Active | Active | Non-Toxic
 |  |  | Metabolite_Detected | 91% | Metabolite_Detected | CCCn1c(Oc2cccnc2C)nc2nc(C3CCCC3)[nH]c2c1=O |  |  | 
